This is an account of results in ChEMBL document CHEMBL1140253, “Synthesis of functionalized acetophenones as protein tyrosine phosphatase 1B inhibitors” (Bioorg Med Chem Lett, 2005).

In test [1] the target is T1, Tyrosine-protein phosphatase non-receptor type 1 (Mus musculus) (UniProt P35821).
T1 sequence (whole entry): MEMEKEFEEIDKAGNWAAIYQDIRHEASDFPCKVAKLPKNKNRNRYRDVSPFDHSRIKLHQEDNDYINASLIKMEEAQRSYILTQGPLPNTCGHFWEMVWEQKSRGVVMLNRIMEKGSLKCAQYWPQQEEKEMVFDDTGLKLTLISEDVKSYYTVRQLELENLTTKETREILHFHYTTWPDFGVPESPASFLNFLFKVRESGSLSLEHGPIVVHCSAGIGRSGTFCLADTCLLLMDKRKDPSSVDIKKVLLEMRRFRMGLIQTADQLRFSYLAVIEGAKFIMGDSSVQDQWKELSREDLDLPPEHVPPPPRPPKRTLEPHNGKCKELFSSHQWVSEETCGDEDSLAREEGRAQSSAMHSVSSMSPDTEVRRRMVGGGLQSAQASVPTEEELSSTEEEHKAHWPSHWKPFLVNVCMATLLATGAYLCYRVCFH
The test is described as follows: (§1) In vitro inhibitory activity against PTP1B at 100 uM 10 min incubation. The essentials:
(§2)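 p-Nitrophenylphosphate (10 mM) as substrate in 50 mM HEPES buffer, pH 7, with 1 mM EDTA and DTT. Compounds tested at 100 µM, with sodium vanadate as reference control. Result given as percent inhibition of phosphatase activity, mean of three independent experiments.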

In test [2] the target is Tyrosine-protein phosphatase non-receptor type 1 (Mus musculus) (UniProt P35821). Described as §1. The essentials: as §2
The source holds these as a separate data set.

In the case of `COc1ccc(C(=O)Oc2cc3occc3cc2C(C)=O)cc1`, the inhibition (in general, the relative decrease from the control value, in per cent) in test [1] is 13.5%.

Regarding `COc1ccc(C(=O)Oc2cc3occc3cc2C(C)=O)cc1OC`, in test [1], the inhibition result is “No inhibition”.

As to `CC(=O)c1ccc(OCC#N)cc1OC(=O)c1ccccc1`, the inhibition in test [1] turned out to be 12.8%.

Consider `CC(=O)c1ccc2occc2c1OC(=O)c1ccccc1`, for which the inhibition in test [1] was 43.2%.

Regarding `CC(=O)c1ccc(OCC2CO2)cc1O` (stereo not drawn), the inhibition in test [1] was found to be 22.4%.

Molecule `CC(=O)c1ccc(OCC#N)cc1O` registered an inhibition in test [1] of 22.4%.

With `CC(=O)c1ccc2occc2c1OC(=O)c1ccc(Cl)c(Cl)c1`, the inhibition in test [1] turned out to be 54.1%.

The molecule `CC(=O)c1cc2ccoc2cc1O` yielded an inhibition in test [1] of 19.1%.

As to `CC(=O)c1ccc(OCCc2ccccc2)cc1O`, in test [1], the inhibition came to 38.6%.

For `O=C(/C=C(\O)c1ccc2occc2c1O)c1ccc(C(F)(F)F)cc1`, the inhibition result in test [1] was “No inhibition”.

`CC(=O)c1ccc2occc2c1OC(=O)c1ccc(C(F)(F)F)cc1` had an inhibition in test [1] of 32.4%.

For `N#CCOc1ccc(/C(O)=C/C(=O)c2ccccc2)c(O)c1`, the inhibition result in test [1] is “No inhibition”.

For the molecule `CC(=O)c1ccc2occc2c1O`, the inhibition result in test [1] was “No inhibition”.

Take `CC(=O)c1ccc(OCC#N)cc1OC(=O)c1ccc(F)cc1`: the inhibition entry in test [1] is “No inhibition”.

With `C=CCOc1ccc(C(C)=O)c(O)c1`, in test [1], the inhibition result was “No inhibition”.

Turning to `CC(=O)c1ccc(OCCO)cc1O`, the inhibition entry in test [1] was “No inhibition”.

In turn, SODIUM ORTHOVANAD had an inhibition in test [2] of 56.2%.

With `CC(=O)c1cc2ccoc2cc1OC(=O)c1ccccc1`, the inhibition result in test [1] is “No inhibition”.

As to `O=C(/C=C(\O)c1ccc(OCCc2ccccc2)cc1O)c1ccc(F)cc1`, the inhibition result in test [1] was “No inhibition”.

Take `COc1cccc(C(=O)Oc2cc3occc3cc2C(C)=O)c1`: the inhibition in test [1] was determined as 8.1%.

In the case of `CC(=O)c1cc2ccoc2cc1OC(=O)c1ccc2c(c1)OCO2`, the inhibition in test [1] worked out at 34%.

For `CC(=O)c1ccc(OCCc2ccccc2)cc1OC(=O)c1ccc(F)cc1`, the inhibition result in test [1] was “No inhibition”.

Regarding `N#CCOc1ccc(/C(O)=C/C(=O)c2ccc(F)cc2)c(O)c1`, the inhibition result in test [1] was “No inhibition”.
